From ChEMBL document CHEMBL1140222, “Identification of G protein-coupled receptor 120-selective agonists derived from PPARgamma agonists” (J Med Chem, 2008)
The source made the active and inactive calls. No cut-off for these calls is given here.

Tests used:
[1] = biological target: T1, Free fatty acid receptor 4 (Homo sapiens) (UniProt Q5NUL3); experiment: Agonist activity at human GPR120-G-alpha-16 fusion protein expressed in Flp-in HEK293 cells assessed as effect on intracellular calcium concentration at 10 uM by FLIPR assay relative to […]; type: functional, cell-based
T1 sequence (whole entry): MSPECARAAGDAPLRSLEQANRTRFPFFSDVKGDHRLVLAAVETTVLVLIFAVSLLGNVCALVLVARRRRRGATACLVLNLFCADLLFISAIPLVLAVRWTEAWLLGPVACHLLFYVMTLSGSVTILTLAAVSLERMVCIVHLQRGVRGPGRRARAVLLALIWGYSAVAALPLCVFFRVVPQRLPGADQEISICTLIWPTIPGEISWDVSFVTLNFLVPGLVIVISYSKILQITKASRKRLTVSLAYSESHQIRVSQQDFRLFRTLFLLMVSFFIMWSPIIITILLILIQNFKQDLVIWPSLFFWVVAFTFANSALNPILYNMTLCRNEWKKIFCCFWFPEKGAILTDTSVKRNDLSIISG
Procedure, shortened: (§1)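 FLIPR fluorometric measurement of intracellular Ca2+ in HEK293 cells expressing human GPR40 or human GPR120. Test compound at 10 µM; response expressed as percent of that evoked by 10 µM α-linolenic acid reference. Means of at least three experiments.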

[2] = biological target: T2, Free fatty acid receptor 4 (Homo sapiens, UniProt Q5NUL3); experiment: Agonist activity at human GPR120-G-alpha-16 fusion protein expressed in Flp-in HEK293 cells assessed as effect on intracellular calcium concentration by FLIPR assay; type: functional, cell-based
T2 sequence (Q5NUL3 whole entry): T1 sequence (whole entry)
Procedure, shortened: (§2)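 Intracellular Ca2+ rise read by FLIPR in HEK293 cells expressing human GPR120 or human GPR40; EC50 values derived from concentration–response, means of at least three experiments.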

[3] = species: Homo sapiens; experiment: Selectivity index, ratio of EC50 for human GPR40 to EC50 for human GPR120
Procedure, shortened: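 Selectivity index computed as EC50 at GPR40 divided by EC50 at GPR120, both from FLIPR Ca2+ assays in HEK293 cells expressing each human receptor; EC50 means of at least three experiments.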

[4] = biological target: T3, Free fatty acid receptor 1 (Homo sapiens, UniProt O14842); experiment: Agonist activity at human GPR40 expressed in T-REx HEK293 cells assessed as effect on intracellular calcium concentration by FLIPR assay; type: functional, cell-based; procedure, shortened: as §2
[5] = biological target: T3, Free fatty acid receptor 1; experiment: Agonist activity at human GPR40 expressed in T-REx HEK293 cells assessed as effect on intracellular calcium concentration at 10 uM by FLIPR assay relative to […]; type: functional, cell-based; procedure, shortened: as §1
[6] = tested on: HEK293; experiment: Agonist activity at PPAR expressed in HEK293 cells at 10 to 100 uM after 12 to 16 hrs by luciferase-beta galactosidase transactivation assay; type: functional, cell-based

T3 sequence (O14842 whole entry): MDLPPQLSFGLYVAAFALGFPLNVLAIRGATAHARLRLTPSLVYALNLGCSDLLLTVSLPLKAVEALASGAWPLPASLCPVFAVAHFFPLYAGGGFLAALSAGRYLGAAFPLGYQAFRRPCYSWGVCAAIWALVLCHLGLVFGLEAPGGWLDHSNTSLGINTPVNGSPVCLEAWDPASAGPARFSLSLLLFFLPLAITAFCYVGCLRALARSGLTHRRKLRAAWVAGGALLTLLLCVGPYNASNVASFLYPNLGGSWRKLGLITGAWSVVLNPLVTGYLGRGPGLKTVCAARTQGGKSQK

Activity [1] [%]	EC50 [2] [µM]	Ratio EC50 [3]	EC50 [4] [µM]	Activity [5] [%]	SMILES	Activity [6]
100	2.6	2	5.2	100	CC/C=C\C/C=C\C/C=C\CCCCCCCC(=O)O [LINOLENIC ACID]	
31				104	CCCCCCN(CCOc1ccc(CCC(=O)O)cc1)c1ccccn1	
81				34	Cc1cccc(N(CCOc2ccc(CCCC(=O)O)cc2)c2ccccc2)n1	
41				10	CCCCN(CCOc1ccc(CCCC(=O)O)cc1)c1ccccn1	
59				23	O=C(O)CCCc1ccc(OCCN(c2ccc(F)cc2)c2ccccn2)cc1	
56				26	O=C(O)CCCc1ccc(OCCN(Cc2ccccc2)c2ccccn2)cc1	
71				33	O=C(O)CCCc1ccc(OCCN(c2cccc(F)c2)c2ccccn2)cc1	
0				121	CCCCCCCCCN(CCOc1ccc(CCC(=O)O)cc1)c1ccccn1	
45				147	CCN(CCOc1ccc(CCC(=O)O)cc1)c1ccccn1	
57				125	CCCN(CCOc1ccc(CCC(=O)O)cc1)c1ccccn1	
100				68	O=C(O)CCCc1ccc(OCCN(c2ccccc2)c2cc(Cl)ccn2)cc1	
0				58	CN(CCOc1ccc(CCC(=O)O)cc1)c1ccccn1	

Second part, the molecule before the results:

SMILES	Activity [1] [%]	EC50 [2] [µM]	Ratio EC50 [3]	EC50 [4] [µM]	Activity [5] [%]	Activity [6]
O=C(O)CCCc1ccc(OCCN(c2ccccc2)c2nccs2)cc1	106	1.7	12	21	30	
O=C(O)CCCc1ccc(OCCN(c2ccccc2)c2ccccn2)cc1	115	1.2	16	19	26	inactive
CCCCCCCN(CCOc1ccc(CCC(=O)O)cc1)c1ccccn1	0				99	
O=C(O)CCCc1ccc(OCCN(c2ccccc2)c2cccc(Cl)n2)cc1	70				32	
CCCCN(CCOc1ccc(CCC(=O)O)cc1)c1ccccn1	33				215	
O=C(O)CCc1ccc(OCCN(c2ccccn2)c2ccccn2)cc1	0				0	
O=C(O)CCc1ccc(OCCN(c2ccccc2)c2ccccn2)cc1	56				98	
Cc1ccc(N(CCOc2ccc(CCCC(=O)O)cc2)c2ccccn2)cc1	78				26	
O=C(O)CCCc1ccc(OCCN(c2ccc3ccccc3c2)c2ccccn2)cc1	37				27	
O=C(O)CCCc1ccc(OCCN(c2ccccc2)c2ccccc2)cc1	88				21	
O=C(O)CCCc1ccc(OCCN(c2cccnc2)c2ccccn2)cc1	65				1	
Cc1ccnc(N(CCOc2ccc(CCCC(=O)O)cc2)c2ccccc2)c1	81				43	
O=C(O)CCCc1ccc(OCCN(c2ccccc2)c2nc3ccccc3o2)cc1	43				8	
O=C(O)CCCc1ccc(OCCN(c2ccccc2)c2nc3ccccc3s2)cc1	73				32	
O=C(O)CCCCc1ccc(OCCN(c2ccccc2)c2ccccn2)cc1	58				99	
